Results taken from ChEMBL document CHEMBL5634209, “Computational design, synthesis, and assessment of 3-(4-(4-(1,3,4-oxadiazol-2-yl)-1H-imidazol-2-yl)phenyl)-1,2,4-oxadiazole derivatives as effective epidermal growth factor receptor inhibitors: a prospective strategy for anticancer therapy” (RSC Med Chem, 2024).

Experiments:
[1] = test system: PC-3; test: Antiproliferative activity against human PC-3 cells assessed as reduction in cell viability measured after 48 hrs by MTT assay; format: functional, cell-based; details: PC-3, 48 h
Summary of the method: (§1)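 Cells were grown at 37 °C in 5% CO2 in medium with 10% FBS: RPMI-1640 for A549, DU-145 and HepG2, and DMEM/F12 for PC-3. They were seeded at 5×10^3/well. At 70–80% confluence they were exposed to a concentration range diluted from a 60 mM DMSO stock for 48 h at 37 °C, with 0.1% DMSO as vehicle. MTT 5 mg/mL stock was added for 4 h, formazan dissolved in DMSO, A570 read, and % inhibition calculated against control. IC50 was taken from the concentration series.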

[2] = test system: A549; test: Antiproliferative activity against human A549 cells assessed as reduction in cell viability measured after 48 hrs by MTT assay; format: functional, cell-based; details: A549, 48 h; summary of the method: as §1
[3] = test system: HepG2; test: Antiproliferative activity against human HepG2 cells assessed as reduction in cell viability measured after 48 hrs by MTT assay; format: functional, cell-based; details: HepG2, 48 h; summary of the method: as §1
[4] = test system: DU-145; test: Antiproliferative activity against human DU-145 cells assessed as reduction in cell viability measured after 48 hrs by MTT assay; format: functional, cell-based; details: DU-145, 48 h; summary of the method: as §1
[5] = Cytotoxicity against African green monkey Vero cells assessed as reduction in cell viability measured after 48 hrs by MTT assay; format: toxicity, cell-based; details: African green monkey (Chlorocebus sabaeus)
[6] = Selectivity index, ratio of IC50 for cytotoxicity against African green monkey Vero cells to IC50 for antiproliferative activity against human PC-3 cells; format: toxicity, cell-based; details: Vero cells versus PC-3 cells, read-out: Ratio IC50
[7] = Selectivity index, ratio of IC50 for cytotoxicity against African green monkey Vero cells to IC50 for antiproliferative activity against human A549 cells; format: toxicity, cell-based; details: Vero cells versus A549 cells, read-out: Ratio IC50
[8] = Selectivity index, ratio of IC50 for cytotoxicity against African green monkey Vero cells to IC50 for antiproliferative activity against human HepG2 cells; format: toxicity, cell-based; details: Vero cells versus HepG2 cells, read-out: Ratio IC50
[9] = Selectivity index, ratio of IC50 for cytotoxicity against African green monkey Vero cells to IC50 for antiproliferative activity against human DU-145 cells; format: toxicity, cell-based; details: Vero cells versus DU-145 cells, read-out: Ratio IC50
[10] = target: Epidermal growth factor receptor (Homo sapiens, UniProt P00533); test: Inhibition of wild type EGFR (unknown origin) incubated for 40 mins by Kinase Glo Max reagent based luminescence analysis
[11] = target: Epidermal growth factor receptor (Homo sapiens, UniProt P00533, T790M); test: Inhibition of EGFR T790M mutant (unknown origin) incubated for 40 mins by Kinase Glo Max reagent based luminescence analysis
Epidermal growth factor receptor (Homo sapiens, UniProt P00533, T790M), sequence (P00533 25-1210 T790M limits assumed): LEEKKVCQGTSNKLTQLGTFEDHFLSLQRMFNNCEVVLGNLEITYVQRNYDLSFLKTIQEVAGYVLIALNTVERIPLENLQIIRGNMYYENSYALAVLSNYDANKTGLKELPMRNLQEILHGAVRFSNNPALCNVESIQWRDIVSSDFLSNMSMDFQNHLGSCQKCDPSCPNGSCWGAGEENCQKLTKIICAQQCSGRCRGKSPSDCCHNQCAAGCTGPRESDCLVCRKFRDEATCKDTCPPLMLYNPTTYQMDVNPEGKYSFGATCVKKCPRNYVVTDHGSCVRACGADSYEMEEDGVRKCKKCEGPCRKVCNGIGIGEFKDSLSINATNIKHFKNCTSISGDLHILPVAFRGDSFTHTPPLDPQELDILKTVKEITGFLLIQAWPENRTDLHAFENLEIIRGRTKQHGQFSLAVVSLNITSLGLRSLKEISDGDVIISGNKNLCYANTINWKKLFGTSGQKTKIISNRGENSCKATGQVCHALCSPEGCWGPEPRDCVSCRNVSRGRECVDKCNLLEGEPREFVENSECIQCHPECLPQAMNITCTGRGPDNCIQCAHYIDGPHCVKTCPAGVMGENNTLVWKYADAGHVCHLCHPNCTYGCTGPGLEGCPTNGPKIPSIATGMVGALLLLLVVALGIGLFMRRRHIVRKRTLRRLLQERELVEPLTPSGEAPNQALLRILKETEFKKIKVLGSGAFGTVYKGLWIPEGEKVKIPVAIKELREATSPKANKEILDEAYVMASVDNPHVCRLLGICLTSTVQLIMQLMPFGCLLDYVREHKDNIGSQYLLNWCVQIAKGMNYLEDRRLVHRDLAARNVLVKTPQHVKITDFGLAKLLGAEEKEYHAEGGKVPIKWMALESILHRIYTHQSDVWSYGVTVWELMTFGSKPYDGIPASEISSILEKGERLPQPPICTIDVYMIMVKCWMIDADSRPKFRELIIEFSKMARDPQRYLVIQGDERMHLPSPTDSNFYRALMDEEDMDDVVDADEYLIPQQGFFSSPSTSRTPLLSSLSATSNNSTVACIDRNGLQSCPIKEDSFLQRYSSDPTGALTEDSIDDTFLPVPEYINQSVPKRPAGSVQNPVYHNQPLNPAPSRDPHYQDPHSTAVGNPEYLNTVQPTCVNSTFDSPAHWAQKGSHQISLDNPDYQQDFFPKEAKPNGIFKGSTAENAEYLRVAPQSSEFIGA

Epidermal growth factor receptor (Homo sapiens, UniProt P00533), sequence (P00533 whole entry): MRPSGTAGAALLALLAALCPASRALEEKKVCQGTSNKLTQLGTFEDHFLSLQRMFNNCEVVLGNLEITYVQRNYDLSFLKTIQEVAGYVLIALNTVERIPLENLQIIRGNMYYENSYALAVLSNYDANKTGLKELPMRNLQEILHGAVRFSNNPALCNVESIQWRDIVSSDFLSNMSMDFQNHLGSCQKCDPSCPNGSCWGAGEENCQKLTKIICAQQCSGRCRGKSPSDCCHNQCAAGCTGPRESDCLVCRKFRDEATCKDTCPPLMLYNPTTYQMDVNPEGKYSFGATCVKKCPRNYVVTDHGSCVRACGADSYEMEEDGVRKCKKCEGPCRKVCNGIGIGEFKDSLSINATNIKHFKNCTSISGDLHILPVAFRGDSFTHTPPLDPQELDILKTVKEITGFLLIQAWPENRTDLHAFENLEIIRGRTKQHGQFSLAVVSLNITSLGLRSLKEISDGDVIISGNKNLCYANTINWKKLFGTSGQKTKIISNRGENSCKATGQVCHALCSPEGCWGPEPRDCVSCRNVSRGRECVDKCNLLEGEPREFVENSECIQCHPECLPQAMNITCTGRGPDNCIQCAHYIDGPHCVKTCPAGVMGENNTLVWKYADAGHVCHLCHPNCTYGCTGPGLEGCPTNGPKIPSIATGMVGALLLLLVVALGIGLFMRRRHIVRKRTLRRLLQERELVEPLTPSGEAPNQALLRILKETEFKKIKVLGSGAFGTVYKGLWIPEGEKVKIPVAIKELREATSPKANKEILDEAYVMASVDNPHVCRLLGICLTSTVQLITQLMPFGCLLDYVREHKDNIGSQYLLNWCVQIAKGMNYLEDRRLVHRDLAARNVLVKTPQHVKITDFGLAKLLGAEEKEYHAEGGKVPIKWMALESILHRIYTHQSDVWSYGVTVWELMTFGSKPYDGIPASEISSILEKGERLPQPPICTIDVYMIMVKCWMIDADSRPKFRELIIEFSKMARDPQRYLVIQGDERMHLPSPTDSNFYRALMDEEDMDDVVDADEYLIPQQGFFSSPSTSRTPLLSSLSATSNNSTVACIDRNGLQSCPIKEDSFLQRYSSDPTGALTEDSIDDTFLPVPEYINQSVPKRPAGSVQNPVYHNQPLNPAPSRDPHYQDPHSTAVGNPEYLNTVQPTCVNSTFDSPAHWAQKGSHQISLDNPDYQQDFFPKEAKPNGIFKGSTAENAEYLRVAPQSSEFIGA

Compound | IC50 [1] | IC50 [2] | IC50 [3] | IC50 [4] | IC50 [10] | IC50 [11] | IC50 at 48 h [5] | selectivity ratio [6] | selectivity ratio [7] | selectivity ratio [8] | selectivity ratio [9]
COc1cc([C@@H]2c3cc4c(cc3[C@@H](O[C@@H]3O[C@@H]5CO[C@@H](C)O[C@H]5[C@H](O)[C@H]3O)[C@H]3COC(=O)[C@H]23)OCO4)cc(OC)c1O [ETOPOSIDE] | 2390 nM | 3080 nM | 2110 nM | 1970 nM |  |  | > 25000 nM | 10.5 | 8.11 | 11.8 | 12.7
O=[N+]([O-])c1cc(-c2nc(-c3ccc(-c4nc(-c5nnc(-c6ccncc6)o5)c[nH]4)cc3)no2)cc([N+](=O)[O-])c1 | 6220 nM | 5490 nM | 3610 nM |  |  |  | > 25000 nM | 4.01 | 4.55 | 6.92 | 

Compounds with a lower IC50 [1], results first:

IC50 [1] | IC50 [2] | IC50 [3] | IC50 [4] | IC50 [10] | IC50 [11] | Compound | IC50 at 48 h [5] | selectivity ratio [6] | selectivity ratio [7] | selectivity ratio [8] | selectivity ratio [9]
1870 nM | 2030 nM | 2120 nM | 2340 nM |  |  | Cc1ccc(-c2nc(-c3ccc(-c4nc(-c5nnc(-c6ccncc6)o5)c[nH]4)cc3)no2)cc1 | > 15000 nM | 8.02 | 7.38 | 7.1 | 6.41
980 nM | 860 nM | 273 nM | 880 nM | 217 nM | 1230 nM | COc1cc(OC)cc(-c2nc(-c3ccc(-c4nc(-c5nnc(-c6ccncc6)o5)c[nH]4)cc3)no2)c1 | > 15000 nM | 15.3 | 17.4 | 54.9 | 17
1290 nM | 1100 nM | 1240 nM | 1740 nM | 958 nM | 1190 nM | COc1ccc(-c2nc(-c3ccc(-c4nc(-c5nnc(-c6ccncc6)o5)c[nH]4)cc3)no2)cc1 | > 16000 nM | 12.4 | 14.5 | 12.9 | 9.2
2190 nM | 1980 nM | 1780 nM | 2490 nM |  |  | CN(C)c1ccc(-c2nc(-c3ccc(-c4nc(-c5nnc(-c6ccncc6)o5)c[nH]4)cc3)no2)cc1 | > 16000 nM | 7.3 | 8.08 | 9.03 | 6.42
